Experimental data taken from paper PMC3107735 (Biochemistry, 2011).
Values joined by “and” are separate entries in the source; they are usually repeats but may differ in a detail not shown here. Equal values may be shown once.

How the values were obtained:
thrombin [1] = biological target: T1, thrombin (Bos taurus, UniProt P00735); assay: Isothermal titration calorimetry; format: binding, bovine; settings: for N (stoichiometry of binding) / ΔH / -TΔS / ΔG / Ka: thrombin in cell, 25°C; for N (stoichiometry of binding) / ΔH / Ka: pH 7.4; for -TΔS: computed from ΔG-ΔH; for ΔG: obtained from KA
thrombin [2] = biological target: T1, thrombin; assay: Differential scanning calorimetry; design: species or system bovine; settings: DSC; 25 μM thrombin; thrombin alone 56.9°C or 57.9°C (Figure 6 legend)
PPACK-thrombin = PPACK-thrombin (Bos taurus, UniProt P00735); assay: ITC, ligand titrated into PPACK-thrombin; format: binding, bovine; settings: ppack-thrombin in cell, 25°C; for Ka / N (stoichiometry of binding) / ΔH: pH 7.4; for -TΔS: computed from ΔG-ΔH; for ΔG: obtained from KA
Method in brief: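 Bovine α-thrombin treated with PPACK (1.1 μmol per 1 mL fraction, 3 h shaking, room temperature), re-purified by size exclusion the same day, and held at 6.5 μM in the cell (BCA). Buffer was 50 mM Bis-tris propane pH 7.4, 150 mM NaCl, 2.5 mM CaCl2. Degassed ligand at 65-70 μM was injected at 25°C with a 180 s initial delay. Heats were integrated and corrected for dilution; ΔG came from Ka and -TΔS from ΔG-ΔH.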

TM45-thrombin = TM45-thrombin (Bos taurus, UniProt P00735); assay: ITC, ligand titrated into TMEGF45-thrombin complex; format: binding, bovine; settings: TM45-thrombin in cell, 25°C; for Ka / N (stoichiometry of binding) / ΔH: pH 7.4; for -TΔS: computed from ΔG-ΔH; for ΔG: obtained from KA
aptamer-thrombin complex = aptamer-thrombin complex (Bos taurus, UniProt P00735); assay: ITC, ligand titrated into pre-formed aptamer-thrombin complex; format: binding, bovine; settings: apt-thrombin in cell, 25°C; for Ka / N (stoichiometry of binding) / ΔH: pH 7.4; for -TΔS: computed from ΔG-ΔH; for ΔG: obtained from KA
thrombin [3] = biological target: T1, thrombin; settings: DSC; increases from 57°C for thrombin; cited from earlier work

Compound: calcium
- change in heat upon addition to thrombin in the cell (ITC) (thrombin [1]; calcium added to thrombin in the cell): no measurable direct binding

Compound: GGTTGGTGTGGTTGG [aptamer]
- melting (denaturation) temperature of thrombin with ligand bound at exosite 1 (thrombin [2]): 57.9 °C and 58.7 °C
- N (stoichiometry of binding) (thrombin [1]; with 2.5 mM calcium): 0.87 ± 0.04
- ΔH (thrombin [1]; with 2.5 mM calcium): -22.4 ± 0.1 kcal/mol
- -TΔS (thrombin [1]; with 2.5 mM calcium): 12.6 ± 1.0 kcal/mol
- ΔG (thrombin [1]; with 2.5 mM calcium): -9.8 ± 0.1 kcal/mol
- Ka (thrombin [1]; without calcium): 0.9 ± 0.2 ×10^7 M^-1
- N (stoichiometry of binding) (thrombin [1]; without calcium): 0.96 ± 0.1
- ΔH (thrombin [1]; without calcium): -20.2 ± 0.8 kcal/mol
- ΔH (thrombin [1]; without calcium, listed as DNA aptamer): -20.2 kcal/mol
- -TΔS (thrombin [1]; without calcium): 10.5 ± 0.9 kcal/mol
- ΔG (thrombin [1]; without calcium): -9.7 ± 0.2 kcal/mol
- Ka (PPACK-thrombin; with 2.5 mM calcium): 1.4 ± 0.6 ×10^7 M^-1
- N (stoichiometry of binding) (PPACK-thrombin; with 2.5 mM calcium): 0.9 ± 0.1
- ΔH (PPACK-thrombin; with 2.5 mM calcium): -21.0 ± 0.3 kcal/mol
- -TΔS (PPACK-thrombin; with 2.5 mM calcium): 11.3 ± 0.004 kcal/mol
- ΔG (PPACK-thrombin; with 2.5 mM calcium): -9.7 ± 0.3 kcal/mol
- Ka (PPACK-thrombin; without calcium): 0.8 ± 0.1 ×10^7 M^-1
- N (stoichiometry of binding) (PPACK-thrombin; without calcium): 0.98 ± 0.02
- ΔH (PPACK-thrombin; without calcium): -17.7 ± 1.1 kcal/mol
- -TΔS (PPACK-thrombin; without calcium): 8.3 ± 1.2 kcal/mol
- ΔG (PPACK-thrombin; without calcium): -9.4 ± 0.8 kcal/mol

Compound: CCC1CCN(C(=O)[C@H](CCCNC(=N)N)NS(=O)(=O)c2cccc3c(N(C)C)cccc23)CC1 [DAPA, dansyl-L-arginine-(3-ethyl-1,5-pantanediyl) amide]
- Ka (thrombin [1]; with 2.5 mM calcium): 4.5 ± 0.5 ×10^7 M^-1
- N (stoichiometry of binding) (thrombin [1]; with 2.5 mM calcium): 0.9 ± 0.1
- ΔH (thrombin [1]; with 2.5 mM calcium): -6.2 ± 0.04 kcal/mol
- -TΔS (thrombin [1]; with 2.5 mM calcium): -4.2 ± 0.1 kcal/mol
- ΔG (thrombin [1]; with 2.5 mM calcium): -10.4 ± 0.1 kcal/mol
- Ka (thrombin [1]; without calcium): 4.5 ± 2.5 ^1 ×10^7 M^-1
- N (stoichiometry of binding) (thrombin [1]; without calcium): 0.9 ± 0.1
- -TΔS (thrombin [1]; without calcium): -4.4 ± 0.6 kcal/mol
- ΔG (thrombin [1]; without calcium): -10.3 ± 0.4 kcal/mol
- Ka (TM45-thrombin; with 2.5 mM calcium): 5.9 ± 2.2 ×10^7 M^-1
- N (stoichiometry of binding) (TM45-thrombin; with 2.5 mM calcium): 1.00 ± 0.06
- ΔH (TM45-thrombin; with 2.5 mM calcium): -5.0 ± 0.1 kcal/mol
- -TΔS (TM45-thrombin; with 2.5 mM calcium): -5.5 ± 0.2 kcal/mol
- ΔG (TM45-thrombin; with 2.5 mM calcium): -10.5 ± 0.2 kcal/mol
- Ka (TM45-thrombin; without calcium): 5.0 ± 1.8 ×10^7 M^-1
- N (stoichiometry of binding) (TM45-thrombin; without calcium): 0.86 ± 0.02
- ΔH (TM45-thrombin; without calcium): -4.5 ± 0.2 kcal/mol
- -TΔS (TM45-thrombin; without calcium): -6.0 ± 0.4 kcal/mol
- ΔG (TM45-thrombin; without calcium): -10.5 ± 0.2 kcal/mol
- Ka (aptamer-thrombin complex; with 2.5 mM calcium): 5.6 ± 2.1 ×10^7 M^-1
- N (stoichiometry of binding) (aptamer-thrombin complex; with 2.5 mM calcium): 1.06 ± 0.08
- ΔH (aptamer-thrombin complex; with 2.5 mM calcium): -4.8 ± 0.2 kcal/mol
- -TΔS (aptamer-thrombin complex; with 2.5 mM calcium): -5.7 ± 0.4 kcal/mol
- ΔG (aptamer-thrombin complex; with 2.5 mM calcium): -10.5 ± 0.3 kcal/mol
- Ka (aptamer-thrombin complex; without calcium): 5.8 ± 0.37 ×10^7 M^-1
- N (stoichiometry of binding) (aptamer-thrombin complex; without calcium): 1.11 ± 0.1
- ΔH (aptamer-thrombin complex; without calcium): -4.2 ± 0.3 kcal/mol
- -TΔS (aptamer-thrombin complex; without calcium): -6.4 ± 0.7 kcal/mol
- ΔG (aptamer-thrombin complex; without calcium): -10.6 ± 0.4 kcal/mol

Compound: NC(N)=NCCC[C@H](NC(=O)[C@@H]1CCCN1C(=O)[C@H](N)Cc1ccccc1)C(=O)CCl [PPACK, DPhe-Pro-Arg-chloromethyl ketone]
- Tm of thrombin with ligand bound at the active site (thrombin [3]): 70 °C
